From ChEMBL document CHEMBL1649436, “Antiviral activity of MK-4965, a novel nonnucleoside reverse transcriptase inhibitor” (Antimicrob Agents Chemother, 2009)

What was measured:
Type in all cases: functional
[1] = system: Human immunodeficiency virus 1; assay: Antiviral activity against HIV1 CRF17_BF harboring mutant reverse transcriptase relative to HIV1 CNDO with wild type reverse transcriptase
Outline: (§1)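 Single-cycle PhenoScreen assay run by Monogram Biosciences, using viruses carrying RT sequences from clinical isolates, subtypes/CRFs or PI/NRTI-resistant clade B viruses; nine serial drug concentrations; activity expressed relative to drug-sensitive reference strain CNDO (protease and RT from NL4-3), with multidrug-resistant MDRC4 as assay-performance control.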

[2] = system: Human immunodeficiency virus 1; assay: Antiviral activity against HIV1 CRF02_AG harboring mutant reverse transcriptase relative to HIV1 CNDO with wild type reverse transcriptase; outline: as §1
[3] = system: Human immunodeficiency virus 1; assay: Antiviral activity against NRTI-, PI-resistant HIV1 harboring mutant reverse transcriptase relative to HIV1 CNDO with wild type reverse transcriptase; outline: as §1
[4] = system: Human immunodeficiency virus 1; assay: Antiviral activity against HIV1 clade F1 harboring mutant reverse transcriptase relative to HIV1 CNDO with wild type reverse transcriptase
[5] = system: Human immunodeficiency virus 1; assay: Antiviral activity against HIV1 isolate R8 harboring wild type reverse transcriptase infected in human MT4 cells assessed as inhibition of viral replication after 72 hrs in presence of 50% human serum; details: Human immunodeficiency virus 1, isolate R8, MT4, 72 h
Outline: (§2)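 Multiple-cycle assay: MT-4 cells (2.5 × 10^5) infected with R8-based virus at low MOI, no inhibitor, 24 h at 37°C, 5% CO2; washed, reseeded at 5 × 10^4 cells in RPMI 1640 with 10% FBS or 50% type AB human serum; threefold serial dilutions from 833 nM to 0.32 nM; 72 h; p24 in medium by AlphaScreen; EC95 = lowest concentration giving ≥95% p24 reduction versus untreated.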

[6] = system: Human immunodeficiency virus 1; assay: Antiviral activity against HIV1 CRF01_AE harboring mutant reverse transcriptase relative to HIV1 CNDO with wild type reverse transcriptase; outline: as §1
[7] = system: Human immunodeficiency virus 1; assay: Antiviral activity against HIV1 isolate R8 harboring reverse transcriptase K103N and Y181C mutant infected in human MT4 cells assessed as inhibition of viral replication after 72 hrs in presence of 10% FBS; details: Human immunodeficiency virus 1, isolate R8, MT4, 72 h; outline: as §2
[8] = system: Human immunodeficiency virus 1; assay: Antiviral activity against HIV1 isolate R8 harboring reverse transcriptase K103N mutant infected in human MT4 cells assessed as inhibition of viral replication after 72 hrs in presence of 50% human serum; details: Human immunodeficiency virus 1, isolate R8, MT4, 72 h; outline: as §2
[9] = system: Human immunodeficiency virus 1; assay: Antiviral activity against HIV1 isolate R8 harboring reverse transcriptase K103N mutant infected in human MT4 cells assessed as inhibition of viral replication after 72 hrs in presence of 10% FBS; details: Human immunodeficiency virus 1, isolate R8, MT4, 72 h; outline: as §2
[10] = system: Human immunodeficiency virus 1; assay: Antiviral activity against HIV1 clade H harboring mutant reverse transcriptase relative to HIV1 CNDO with wild type reverse transcriptase
[11] = system: Human immunodeficiency virus 1; assay: Antiviral activity against HIV1 clade G harboring mutant reverse transcriptase relative to HIV1 CNDO with wild type reverse transcriptase
[12] = system: Human immunodeficiency virus 1; assay: Antiviral activity against HIV1 clade D harboring mutant reverse transcriptase relative to HIV1 CNDO with wild type reverse transcriptase
[13] = system: Human immunodeficiency virus 1; assay: Antiviral activity against HIV1 isolate R8 harboring reverse transcriptase Y181C mutant infected in human MT4 cells assessed as inhibition of viral replication after 72 hrs in presence of 50% human serum; details: Human immunodeficiency virus 1, isolate R8, MT4, 72 h; outline: as §2
[14] = system: Human immunodeficiency virus 1; assay: Antiviral activity against HIV1 clade B harboring mutant reverse transcriptase relative to HIV1 CNDO with wild type reverse transcriptase
[15] = system: Human immunodeficiency virus 1; assay: Antiviral activity against HIV1 clade C harboring mutant reverse transcriptase relative to HIV1 CNDO with wild type reverse transcriptase
[16] = system: Human immunodeficiency virus 1; assay: Antiviral activity against HIV1 clade A harboring mutant reverse transcriptase relative to HIV1 CNDO with wild type reverse transcriptase
[17] = system: Human immunodeficiency virus 1; assay: Antiviral activity against HIV1 isolate R8 harboring reverse transcriptase K103N and Y181C mutant infected in human MT4 cells assessed as inhibition of viral replication after 72 hrs in presence of 50% human serum; details: Human immunodeficiency virus 1, isolate R8, MT4, 72 h; outline: as §2
[18] = system: Human immunodeficiency virus 1; assay: Antiviral activity against NRTI-resistant HIV1 harboring mutant reverse transcriptase relative to HIV1 CNDO with wild type reverse transcriptase; outline: as §1
[19] = system: Human immunodeficiency virus 1; assay: Antiviral activity against HIV1 isolate R8 harboring reverse transcriptase Y181C mutant infected in human MT4 cells assessed as inhibition of viral replication after 72 hrs in presence of 10% FBS; details: Human immunodeficiency virus 1, isolate R8, MT4, 72 h; outline: as §2
[20] = system: Human immunodeficiency virus 1; assay: Antiviral activity against PI-resistant HIV1 harboring mutant reverse transcriptase relative to HIV1 CNDO with wild type reverse transcriptase; outline: as §1
[21] = system: Human immunodeficiency virus 1; assay: Antiviral activity against HIV1 isolate R8 harboring wild type reverse transcriptase infected in human MT4 cells assessed as inhibition of viral replication after 72 hrs in presence of 10% FBS; details: Human immunodeficiency virus 1, isolate R8, MT4, 72 h; outline: as §2

Structure (SMILES) | fold change (FC) [1] | fold change (FC) [2] | fold change (FC) [3] | fold change (FC) [4] | fold change (FC) [6] | fold change (FC) [10] | fold change (FC) [11] | fold change (FC) [12] | fold change (FC) [14] | fold change (FC) [15] | fold change (FC) [16] | fold change (FC) [18] | fold change (FC) [20] | also measured
Nc1ccn([C@@H]2CS[C@H](CO)O2)c(=O)n1 [LAMIVUDINE] | 1.37 | 1.31 | 5.96 | – | – | – | – | – | – | – | – | – | – | –
Cc1ccnc2c1NC(=O)c1cccnc1N2C1CC1 [NEVIRAPINE] | 0.83 | 0.4 | 0.32 | 0.73 | 0.67 | 0.13 | 1.25 | 0.35 | 1.25 | 0.7 | 0.94 | 0.49 | 1.05 | EC95 [5]: 0.464 µM; EC95 [7]: > 8 µM; EC95 [8]: > 8 µM; EC95 [9]: > 8 µM; EC95 [13]: > 8 µM; EC95 [17]: > 8 µM; EC95 [19]: > 8 µM; EC95 [21]: 0.438 µM
C[C@H](Cn1cnc2c(N)ncnc21)OCP(=O)(O)O [TENOFOVIR ANHYDROUS] | 0.83 | 0.93 | 2.43 | 0.96 | 0.78 | 0.67 | 0.96 | 0.74 | 0.94 | 0.97 | 0.95 | 1.97 | 0.82 | –
